In ChEMBL document CHEMBL3739385, “Stelleralides D-J and Anti-HIV Daphnane Diterpenes from Stellera chamaejasme” (J Nat Prod, 2015):

Tests used:
MT4 = test: Cytotoxicity against human MT4 cells by cellTiterGlo assay; type: cell-based
Method in brief: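 MT4 cells are cultured in parallel with the antiviral assay and treated with compounds. Viability is read with CellTiter-Glo luminescent reagent, which quantifies ATP in metabolically active cells. CC50, the concentration reducing viable cells by 50%, is calculated from the dose-response curve.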

[1] = Selectivity index, ratio of CC50 for human MT4 cells to EC50 for HIV-1 NL4-3 infected in MT4 cells; type: toxicity, cell-based; details: read-out: Ratio CC50/EC50
[2] = system: Human immunodeficiency virus 1; test: Antiviral activity against HIV-1 NL4-3 infected in MT4 cells assessed as viral replication measured on day 4 post infection by ELISA; type: functional, organism-based; details: Human immunodeficiency virus 1, NL4-3, MT4, 96 h
Method in brief: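 HIV-1 NL4-3 at MOI 0.001 infects MT4 cells in the presence of graded compound concentrations. Fresh medium with compound is added 48 h after infection to keep the cells growing. On day 4 post-infection, replication is read by p24 ELISA.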

Structure (SMILES) | CC50 (MT4) [nM] | selectivity ratio [1] | EC50 [2] [nM]
C=C(C)[C@@]12O[C@@]3(/C=C/C=C/CCCCCCCCC)O[C@@H]1[C@@H]1[C@@H]4O[C@]4(CO)[C@@H](O)[C@]4(O)C(=O)C(C)=C[C@H]4[C@@]1(O3)[C@H](C)[C@H]2OC(C)=O | ≥ 15600 | ≥ 1300 | 12
C=C(C)[C@]12C[C@@H](COC(=O)c3ccccc3)[C@]34OC5(CCCCCCC[C@H](C)[C@@H]6[C@@H]3[C@]3(O[C@]6(C)OC3=O)[C@H](O)[C@@]3(COC(=O)CCCCCCC/C=C\C/C=C\CCCCC)O[C@H]3[C@H]4[C@H]1O5)O2 | ≥ 10800 | ≥ 1 | 6710
C=C(C)[C@]12C[C@@H](COC(=O)c3ccccc3)[C@@]34OC5(O[C@@H]1[C@@H]3[C@@H]1O[C@]1(CO)[C@@H](O)[C@@]1(O)[C@H]4[C@H]([C@H](C)[C@@H]1OC(=O)c1ccccc1)[C@H](C)C[C@@H](OC(=O)c1ccccc1)CCCC[C@H]5O)O2 | ≥ 11200 | ≥ 15300 | 0.73
C=C(C)[C@]1(O)C[C@@H](C)[C@@]2(O)[C@H]([C@H]1OC(=O)/C=C/C=C/CCCCCCCCC)[C@@H]1O[C@]1(CO)[C@@H](O)[C@]1(O)C(=O)C(C)=C[C@H]12 | ≥ 16600 | ≥ 281 | 59
C=C(C)[C@]12C[C@@H](C)[C@@]34OC(/C=C/C=C/CCCCCCCCCC)(O[C@@H]1[C@@H]3[C@@H]1O[C@]1(CO)[C@@H](O)[C@]1(O)C(=O)C(C)=C[C@H]14)O2 | ≥ 16700 | ≥ 1280 | 13
C=C(C)[C@]12C[C@@H](COC(=O)c3ccccc3)[C@]34OC5(CCCCCCC[C@H](C)[C@@H]6[C@@H]3[C@]3(O[C@]6(C)OC3=O)[C@H](O)[C@@]3(CO)O[C@H]3[C@H]4[C@H]1O5)O2 | ≥ 13800 | ≥ 41 | 330
C=C(C)[C@]12C[C@@H](COC(=O)c3ccccc3)[C@]34OC5(CCCCCCC[C@H](C)[C@@H]6[C@@H]3[C@]3(O[C@]6(C)OC3=O)[C@H](O)[C@@]3(COC(=O)CCCCCCCCCCCCCCC)O[C@H]3[C@H]4[C@H]1O5)O2 | ≥ 11100 | ≥ 18 | 590
C=C(C)[C@@]12OC3(/C=C/C=C/CCCCCCCCCC)O[C@@H]1[C@@H]1[C@@H]4O[C@]4(CO)[C@@H](O)[C@]4(O)C(=O)C(C)=C[C@H]4[C@@]1(O3)[C@H](C)[C@H]2OC(C)=O | ≥ 15300 | ≥ 392 | 39
C=C(C)[C@]12C[C@@H](COC(=O)c3ccccc3)[C@@]34OC5(O[C@@H]1[C@@H]3[C@@H]1O[C@]1(COC(=O)c1ccccc1)[C@@H](O)[C@@]1(O)[C@H]4[C@H]([C@H](C)[C@@H]1O)[C@H](C)CCCCCC[C@H]5O)O2 | ≥ 12900 | ≥ 13200 | 0.98
C=C(C)[C@]12C[C@@H](C)[C@@]34O[C@](/C=C/C=C/CCCCCCCCC)(O[C@@H]1[C@@H]3[C@@H]1O[C@]1(CO)[C@@H](O)[C@]1(O)C(=O)C(C)=C[C@H]14)O2 | ≥ 14000 | ≥ 5380 | 2.6
C=C(C)[C@]12C[C@@H](COC(C)=O)[C@@]34OC5(O[C@@H]1[C@@H]3[C@@H]1O[C@]1(CO)[C@@H](O)[C@@]1(O)[C@H]4[C@H]([C@H](C)[C@@H]1OC(=O)c1ccccc1)[C@H](C)C[C@@H](OC(=O)c1ccccc1)CCCC[C@H]5O)O2 | ≥ 12000 | ≥ 12900 | 0.93
C=C(C)[C@]1(O)C[C@@H](C)[C@@]2(O)[C@H]([C@H]1OC(=O)/C=C/C=C/CCCCCCCCC)[C@H](O)[C@@](O)(CO)[C@@H](O)[C@]1(O)C(=O)C(C)=C[C@H]12 | ≥ 4400 | ≥ 100 | 44
C=C(C)[C@]12C[C@@H](COC(=O)c3ccccc3)[C@@]34OC5(O[C@@H]1[C@@H]3[C@@H]1O[C@]1(CO)[C@@H](O)[C@@]1(O)[C@H]4[C@H]([C@H](C)[C@@H]1OC(=O)c1ccccc1)[C@H](C)CCCCCC[C@H]5O)O2 | ≥ 1290 | ≥ 21500 | 0.06
C=C(C)[C@]12C[C@@H](C)[C@@]34OC5(CCCCCCC[C@@H](C)[C@H]6[C@H](C)[C@H](OC(=O)c7ccccc7)[C@@](O)([C@H](O)[C@@]7(CO)O[C@H]7[C@H]3[C@H]1O5)[C@@H]64)O2 | ≥ 15700 | ≥ 14300 | 1.1
C=C(C)[C@]12C[C@@H](C)[C@]34O[C@]5(CCCCCCC[C@H](C)[C@@H]6[C@@H]3[C@]3(O[C@]6(C)OC3=O)[C@H](O)[C@@]3(CO)O[C@H]3[C@H]4[C@H]1O5)O2 | ≥ 18300 | ≥ 16 | 1120
C=C(C)[C@@]1(O)[C@H](OC(=O)/C=C/C=C/CCCCCCCCC)[C@@H]2[C@@H]3O[C@]3(CO)[C@@H](O)[C@]3(O)C(=O)C(C)=C[C@H]3[C@@]2(O)[C@H](C)[C@H]1OC(C)=O | ≥ 15200 | ≥ 345 | 44
C=C(C)[C@]12C[C@@H](COC(=O)c3ccccc3)[C@@]34OC5(CCCCCCC[C@@H](C)[C@H]6[C@H](C)C(=O)[C@@](O)([C@H](O)[C@@]7(CO)O[C@H]7[C@H]3[C@H]1O5)[C@@H]64)O2 | ≥ 15300 | ≥ 318 | 48
C=C(C)[C@@]12OC3(/C=C/C=C/CCCCCCCCCC)O[C@@H]1[C@@H]1[C@@H]4O[C@]4(CO)[C@@H](O)[C@]4(O)C(=O)C(C)=C[C@H]4[C@@]1(O3)[C@H](C)[C@H]2O | ≥ 16300 | ≥ 135 | 120
C=C(C)[C@]12C[C@@H](C)[C@@]34O[C@](CCCCCCCCC)(O[C@@H]1[C@@H]3[C@@H]1O[C@]1(CO)[C@@H](O)[C@]1(O)C(=O)C(C)=C[C@H]14)O2 [SIMPLEXIN] | ≥ 18800 | ≥ 400 | 47
Cc1cn([C@H]2C[C@H](N=[N+]=[N-])[C@@H](CO)O2)c(=O)[nH]c1=O [ZIDOVUDINE] | ≥ 3740 | – | –
